Assay results from ChEMBL document CHEMBL4837211, “Adamantane derivatives as potential inhibitors of p37 major envelope protein and poxvirus reproduction. Design, synthesis and antiviral activity” (Eur J Med Chem, 2021).

Assays:
Vero = assay: (§1) Cytotoxicity against African green monkey Vero cells assessed as reduction in cell viability by neutral red dye based colorimetric analysis; settings: chlorocebus sabaeus, vero
In short: (§2)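 Vero monolayers are grown in DMEM with 5% FBS, gentamicin and amphotericin B, and assayed in the same medium with 2% serum. Each compound is tested as 8 three-fold dilutions, starting at 1, 10 or 100 µg/ml, added before 1000 pfu/well virus. After 4 days, neutral red is added for 1.5 h, cells are washed and lysed, and OD is read. CC50 and IC50 are derived from OD values.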

[1] = tested on: p37 (Vaccinia virus Copenhagen); assay: Selectivity index, ratio of CC50 for African green monkey Vero cells to IC50 for inhibition of p37 in Vaccinia virus Copenhagen infected in African green monkey Vero cells; assay type: toxicity; settings: read-out: Ratio CC50/IC50
[2] = tested on: p37 (Ectromelia virus K1); assay: Selectivity index, ratio of CC50 for African green monkey Vero cells to IC50 for inhibition of p37 in Ectromelia virus K1 infected in African green monkey Vero cells; assay type: toxicity; settings: read-out: Ratio CC50/IC50
cells [3] = assay type: cell-based; settings: Cowpox virus, Vero, 96 h
cells [4] = assay type: cell-based; settings: Ectromelia virus, Vero, 96 h
[5] = as §1; settings: chlorocebus sabaeus, Vero cells; in short: as §2
[6] = tested on: p37 (Cowpox virus Grishak); assay: Selectivity index, ratio of CC50 for African green monkey Vero cells to IC50 for inhibition of p37 in Cowpox virus Grishak infected in African green monkey Vero cells; assay type: toxicity; settings: read-out: Ratio CC50/IC50

SMILES	CC50 (Vero) [µM]	selectivity ratio [1]	selectivity ratio [2]	IC50 (cells [3]) [µM]	IC50 (cells [4]) [µM]	CC50 [5] [µM]	selectivity ratio [6]
CC12CC3CC(C)(C1)CC(NC(=O)c1ccc(C(F)(F)F)cc1)(C3)C2	20.5						
O=C(NNC(=O)C12CC3CC(CC(C3)C1)C2)c1ccc(C(F)(F)F)cc1		> 255	> 273	4.77	1	> 273	> 57
O=C(NNC1C2CC3CC1CC(Cl)(C3)C2)c1ccc(C(F)(F)F)cc1 (stereo not drawn)		61	27.5	10.4	7.8	~215	20.7
O=C(NNC12CC3CC(CC(C3)C1)C2)c1ccc(C(F)(F)F)cc1						2.8	
C/C(=N\NC(=O)c1ccc(C(F)(F)F)cc1)C12CC3CC(CC(C3)C1)C2	> 274	> 26	> 25	11.9	10.9		> 23
CC12CC3CC(C1)CC(NC(=O)c1ccc(C(F)(F)F)cc1)(C3)C2	> 296	> 33	> 72	15.6	4.1		> 19
O=C(NNC1C2CC3CC(C2)CC1C3)c1ccc(C(F)(F)F)cc1 (stereo not drawn)		> 103	> 118	4.06	2.5	> 296	> 72
O=C(NCC12CC3CC(CC(C3)C1)C2)c1ccc(Br)cc1	238	28	136		1.75		
O=C(NC12CC3CC(CC(C3)C1)C2)c1ccc(C(F)(F)F)cc1	> 309	> 2320	> 628	0.928	0.492		> 333
CCC12CC3CC(C1)CC(C(=O)NNC(=O)c1ccc(C(F)(F)F)cc1)(C3)C2		3.75				47	
O=C(NC1C2CC3CC(C2)CC1C3)c1ccc(Br)cc1 (stereo not drawn)	> 299	> 98	> 61	11.3	4.9		> 26.5
O=C(NNC(=O)c1ccc(C(F)(F)F)cc1)NC12CC3CC(CC(C3)C1)C2	94.3	2.6					
O=C(NC1C2CC3CC(C2)CC1C3)c1ccc(C(F)(F)F)cc1 (stereo not drawn)	> 309	> 1430	> 543	0.96	0.569		> 321
O=C(NCC12CC3CC(CC(C3)C1)C2)c1ccc(C(F)(F)F)cc1	> 296	> 1100		1.24			> 239
CCC12CC3CC(C1)CC(NNC(=O)c1ccc(C(F)(F)F)cc1)(C3)C2		1.5				2.5	
CC12CC3CC(C)(C1)CC(C(=O)NNC(=O)c1ccc(C(F)(F)F)cc1)(C3)C2		> 8.2				> 254	
O=C(NN=C1C2CC3CC(C2)CC1C3)c1ccc(C(F)(F)F)cc1		> 1.5				> 297	
CN(C(=O)c1ccc(C(F)(F)F)cc1)C12CC3CC(CC(C3)C1)C2	> 296	> 61	> 48	32.9	6.17		> 9
CCC12CC3CC(C1)CC(NC(=O)c1ccc(C(F)(F)F)cc1)(C3)C2	> 280	> 68	> 25	11.1	11.1		> 25
CC(NNC(=O)c1ccc(C(F)(F)F)cc1)C12CC3CC(CC(C3)C1)C2 (racemic)		27				14	
O=C(NN1C(=O)[C@@H]2[C@@H]3C=C[C@@H]([C@H]4C[C@@H]34)[C@@H]2C1=O)c1ccc(C(F)(F)F)cc1 [TECOVIRIMAT]	> 266	> 100000	> 33000	0.00532	0.00806		> 50000
